Measured values published in ChEMBL document CHEMBL4831540, “Discovery of Aficamten (CK-274), a Next-Generation Cardiac Myosin Inhibitor for the Treatment of Hypertrophic Cardiomyopathy” (J Med Chem, 2021).

What was measured:
CYP3A4 = CYP3A4 (Homo sapiens, UniProt P08684); assay: Induction of CYP3A4 in human hepatocytes assessed as mRNA expression incubated for 3 days by RT-RTPCR analysis; assay type: ADME, cell-based, Hepatocyte
Procedure, shortened: (§1)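 Cryopreserved plateable human primary hepatocytes from three separate donors were tested at concentrations up to 50 μM. The end point was CYP mRNA level, with induction judged against predetermined cutoff values (2-fold).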

[1] = Half life in human; assay type: ADME
Rattus norvegicus [2] = assay: Anti-hypertrophic cardiomyopathy in Sprague-Dawley rat assessed as reduction in fractional shortening at 4 mg/kg, po measured upto 24 hrs by echocardiography relative to control; assay type: functional; parameters: scale not given: the % may be the effect or the level left; settings: time hrs <=24
Procedure, shortened: (§2)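 Normal Sprague–Dawley rats were given single oral doses of 0.5–4 mg/kg. Left ventricular dimensions and fractional shortening were measured by echocardiography at selected time points over 24 h, relative to vehicle treatment.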

Cytochrome P450 2B6 = molecular target: T1, Cytochrome P450 2B6 (Homo sapiens, UniProt P20813); assay: Induction of CYP2B6 in human hepatocytes assessed as mRNA expression incubated for 3 days by RT-RTPCR analysis; assay type: ADME, cell-based; settings: hepatocyte; procedure, shortened: as §1
T1 sequence (P20813 whole entry): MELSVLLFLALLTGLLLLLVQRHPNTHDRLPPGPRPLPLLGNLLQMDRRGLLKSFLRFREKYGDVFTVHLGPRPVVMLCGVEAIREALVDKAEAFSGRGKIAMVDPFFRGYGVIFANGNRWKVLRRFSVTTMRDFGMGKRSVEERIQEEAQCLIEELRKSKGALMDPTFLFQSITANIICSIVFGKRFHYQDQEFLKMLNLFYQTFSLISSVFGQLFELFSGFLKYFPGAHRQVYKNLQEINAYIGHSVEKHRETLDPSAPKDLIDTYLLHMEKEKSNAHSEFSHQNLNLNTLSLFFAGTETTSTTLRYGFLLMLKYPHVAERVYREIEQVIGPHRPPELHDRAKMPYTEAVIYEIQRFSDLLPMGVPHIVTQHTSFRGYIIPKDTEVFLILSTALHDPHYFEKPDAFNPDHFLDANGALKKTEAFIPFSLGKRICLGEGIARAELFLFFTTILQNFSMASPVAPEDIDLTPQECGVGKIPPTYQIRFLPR

Rattus norvegicus [3] = assay: Anti-hypertrophic cardiomyopathy in po dosed Sprague-Dawley rat assessed as reduction in fractional shortening measured upto 24 hrs by echocardiography; assay type: functional, organism-based; procedure, shortened: as §2
[4] = Ratio of IC50 to IC10 for anti-hypertrophic cardiomyopathy in po dosed Sprague-Dawley rat assessed as reduction in fractional shortening measured upto 24 hrs by echocardiography; assay type: functional; settings: time hrs <=24
Procedure, shortened: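 Sprague–Dawley rats received single oral doses from 0.5 to 4 mg/kg. LV dimensions and fractional shortening were read by echocardiography at set times over 24 h, with blood drawn at each reading for compound level. Concentrations giving 50% and 10% FS reduction were derived, and their IC50/IC10 ratio was calculated.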

Chain of CYP3A4 (P08684 whole entry): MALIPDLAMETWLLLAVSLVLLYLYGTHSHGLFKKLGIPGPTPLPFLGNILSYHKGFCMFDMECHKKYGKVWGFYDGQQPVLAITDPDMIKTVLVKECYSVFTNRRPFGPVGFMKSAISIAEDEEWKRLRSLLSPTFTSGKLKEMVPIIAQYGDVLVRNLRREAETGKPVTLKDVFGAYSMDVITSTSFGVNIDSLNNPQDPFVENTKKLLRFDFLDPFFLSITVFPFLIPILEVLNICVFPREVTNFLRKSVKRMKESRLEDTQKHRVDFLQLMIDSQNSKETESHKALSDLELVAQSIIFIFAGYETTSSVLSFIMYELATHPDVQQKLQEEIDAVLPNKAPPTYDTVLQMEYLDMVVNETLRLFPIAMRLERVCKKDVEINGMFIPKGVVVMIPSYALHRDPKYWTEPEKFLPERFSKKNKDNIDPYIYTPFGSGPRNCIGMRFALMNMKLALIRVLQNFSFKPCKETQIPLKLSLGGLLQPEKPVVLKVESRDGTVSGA

`CC(C)n1c(=O)cc(N[C@@H](C)c2ccccc2)[nH]c1=O` [MAVACAMTEN] gave an EC50 at 3 days (CYP3A4) of 2.2 µM, a half-life [1] of 216 h and an Activity (Rattus norvegicus [2]) of 80%. The EC50 (Cytochrome P450 2B6) was 5.1 µM, the IC10 (Rattus norvegicus [3]; Rattus norvegicus, Sprague-Dawley, 24 h) was 0.6 µM and the IC50 (Rattus norvegicus [3]; time hrs <=24) was 1.7 µM. The Ratio [4] was 2.8.
